Measured values gathered from unrelated publications.
Lines come from different studies, so protocols differ.
Organism: Pseudomonas aeruginosa
Read-out: microbial growth

CC(C)C1NC(=O)C(C(=O)NC(C(=O)NC2C(=O)N3C2SC(C)(C)C3C(=O)O)c2ccccc2)=C1O (centres unmarked) — MIC: 50 µg/mL
Cc1ccc(C)n1-c1ccc(-c2nnc(-c3ccc(N(C)C)cc3)[nH]2)cc1 — MIC (broth dilution; ATCC10145; 18 h): 250 µg/mL
C[C@H]1[C@H](NC(=O)/C(=N\OC(C)(C)C(=O)O)c2csc(N)n2)C(=O)N1S(=O)(=O)O — MIC (agar dilution; PAO1): 4 µg/mL
CC(=O)NC1CN(Cc2ccc3cc4c(c(O)c3c2)C(=O)C2=C(O)[C@]3(O)C(=O)C(C(N)=O)=C(O)[C@@H](N(C)C)[C@@H]3C[C@@H]2C4)C1 — MIC (broth dilution; ATCC27853): 32 µg/mL
CC(C)Oc1c(NC(=O)c2ccc(NC(=O)[C@H](CC(N)=O)NC(=O)c3ccc(NC(=O)c4ccc(C#N)cc4)cc3)cc2)ccc(C(=O)Nc2cccc(C(=O)O)c2)c1O — MIC (PA14): > 64 µg/mL
CO[C@H]1/C=C/O[C@@]2(C)Oc3c(C)c(O)c4c(O)c(c(/C=N/N5CCN(C)CC5)c(O)c4c3C2=O)NC(=O)/C(C)=C\C=C\[C@H](C)[C@H](O)[C@@H](C)[C@@H](O)[C@@H](C)[C@H](OC(C)=O)[C@@H]1C — MIC (ATCC27853): 16 µg/mL
Fc1ccc(-c2nc3ccccc3n2Cc2ccccc2)cc1 — MIC (broth dilution; ATCC27853): 128 µg/mL
CC(C)Oc1c(NC(=O)c2ccc(NC(=O)[C@H](CC(N)=O)NC(=O)c3ccc(NC(=O)c4ccc(NC(=O)c5ccc([N+](=O)[O-])cc5)cc4)cc3)cc2)ccc(C(=O)Nc2ccc(C(=O)O)cc2)c1O — MIC (PA14): > 64 µg/mL
CCCCCCC/C=C/C(=O)N1C(=O)/C(=C(\O)c2ccc(F)cc2)C(=O)C1CC(C)C (centres unmarked) — MIC (PA01): > 200 µg/mL
Cc1ccc2nc(-c3ccc(Cl)cc3)n(Cc3ccccc3Cl)c2c1 — MIC (broth dilution; ATCC27853): 512 µg/mL
O=C(CCCCCC[P+](c1ccccc1)(c1ccccc1)c1ccccc1)Nc1ccc(O)c(O)c1.[Br-] — MIC (broth dilution; ATCC27853; 18 h): > 32 µg/mL
CCn1cc(C(=O)O)c(=O)c2cc(F)c(N3CCNCC3)cc21 — MIC (broth dilution; ATCC10145; 18 h): > 5 µg/mL
O=C(Cc1ccc(O)c(O)c1)NCCCCCCCC[P+](c1ccccc1)(c1ccccc1)c1ccccc1.[Br-] — MIC (broth dilution; ATCC27853; 18 h): > 32 µg/mL
Cc1ccc2nc(-c3ccc(Cl)cc3)n(Cc3ccccc3)c2c1 — MIC (broth dilution; ATCC27853): 64 µg/mL
CCCC(=O)Oc1c(C)c(O)c(C(=O)/C=C/c2ccccc2)c(OC)c1C — MIC (broth dilution; ATCC27853): 5000 µg/mL
Cc1nc(Cl)c2c(c1O)C(=O)C1=C(O)[C@]3(O)C(=O)C(C(N)=O)=C(O)[C@@H](N(C)C)[C@@H]3C[C@@H]1C2.Cl — MIC (broth dilution; ATCC27853): > 32 µg/mL
C/C(O)=C1\C(=O)C(CC(C)C)N(C(=O)C=Cc2ccccc2)C1=O (centres unmarked) — MIC (PA01): > 200 µg/mL
CC(C)Oc1c(-n2cc(-c3ccc(NC(=O)C(CC(N)=O)NC(=O)c4ccc(NC(=O)c5ccc(C#N)cc5)cc4)cc3)nn2)ccc(C(=O)Nc2ccc(C(=O)O)cc2)c1O (centres unmarked) — MIC (PA14): 8 µg/mL
O=[N+]([O-])c1ccc(O)c2ncccc12 — MIC (broth dilution; ATCC27853): 16 µg/mL
C/C(=C\c1ccc(C#N)cc1)C(=O)Nc1ccc(C(=O)N[C@@H](CC(N)=O)C(=O)Nc2ccc(C(=O)Nc3ccc(C(=O)Nc4ccc(C(=O)O)cc4)c(O)c3OCC(C)C)cc2)cc1 — MIC (PA14): > 64 µg/mL
CCCCCCC/C=C/C(=O)N1C(=O)/C(=C(/C)O)C(=O)C1CCCCN (centres unmarked) — MIC (PA01): > 200 µg/mL
Cc1cc(C)n(C(=O)c2ccc(-n3c(C)ccc3C)cc2)n1 — MIC (broth dilution; ATCC10145; 18 h): 250 µg/mL
Cc1ccccc1NCc1ccc(Oc2ccccn2)cc1 — MIC: > 50 µg/mL
CC1(C)S[C@@H]2[C@H](NC(=O)C(C(=O)O)c3ccccc3)C(=O)N2[C@H]1C(=O)O (some centres unmarked) — MIC (broth dilution): > 200 µM
CC(C)Oc1c(NC(=O)c2ccc(NC(=O)[C@H](CC(N)=O)NC(=O)c3ccc(NC(=O)c4ccc(C#N)cc4)cc3)cc2)ccc(C(=O)NC2CCNCC2)c1O — MIC (PA14): > 64 µg/mL
CNC(C)C1CCC(N)C(OC2C(N)CC(N)C(OC3OCC(C)(O)C(NC)C3O)C2O)O1 (centres unmarked) — MIC (broth dilution; PAO1): 4 µg/mL
CN(C)C1CN(Cc2ccc3cc4c(c(O)c3c2)C(=O)C2=C(O)[C@]3(O)C(=O)C(C(N)=O)=C(O)[C@@H](N(C)C)[C@@H]3C[C@@H]2C4)C1 — MIC (broth dilution; ATCC27853): 32 µg/mL
O=C1NN=C(N=Cc2ccccc2)C1=NNn1c(-c2ccccc2)nc2ccccc2c1=O — MIC (broth dilution; 24 h): 114 µM
CN(C)c1cc(NC(=O)CNC(C)(C)C)c(O)c2c1C[C@H]1C[C@H]3[C@H](N(C)C)C(O)=C(C(N)=O)C(=O)[C@@]3(O)C(O)=C1C2=O — MIC (broth dilution; ATCC27853): 8 µg/mL
Clc1ccccc1NCc1ccc(Oc2ccccn2)cc1 — MIC: > 25 µg/mL
N=C(N)NN=Cc1ccc(OC/C=C\COc2ccc(C=NNC(=N)N)cc2)cc1 — MIC (PA14; 16 h): ≤ 51 µg/mL
CN(C)[C@@H]1C(O)=C(C(N)=O)C(=O)[C@@]2(O)C(O)=C3C(=O)c4c(cc5ccc(CN(C)S(C)(=O)=O)cc5c4O)C[C@H]3C[C@@H]12 — MIC (broth dilution; ATCC27853): 32 µg/mL
COc1c(C)c(OC)c2c(c1C)OC(c1ccccc1)CC2=O (centres unmarked) — MIC (broth dilution; ATCC27853): 5000 µg/mL
O=C(Nc1ccc(F)c(Cl)c1)c1cc(Cl)ccc1O — MIC (broth dilution; ATCC27853): > 64 µg/mL
CCCCCCC#Cc1cncc(-c2nnc(SCc3ccc(C#N)cc3)n2C)c1 — MIC: ≥ 20 µg/mL
O=c1c(O)c(-c2ccc(O)c(O)c2)oc2cc(O)cc(O)c12 — MIC (broth dilution; PAO1): 256 µg/mL
CN(C)[C@@H]1C(O)=C(C(N)=O)C(=O)[C@@]2(O)C(O)=C3C(=O)c4c(O)c(NC(=O)CNC(C)(C)C)nc(F)c4C[C@H]3C[C@@H]12.Cl.Cl — MIC (broth dilution; ATCC27853): > 32 µg/mL
Cc1c(CN(C)C(=O)/C=C/c2cnc3c(c2)CC(NC(=O)OC(C)(C)C)C(=O)N3)oc2ccccc12 (centres unmarked) — MIC (broth dilution; PA01): > 32 µg/mL
CCCCCC(=O)Oc1c(C)c(O)c(C(=O)/C=C/c2ccccc2)c(OC)c1C — MIC (broth dilution; ATCC27853): 5000 µg/mL
Cc1ncc(O)c2c1C[C@H]1C[C@H]3[C@H](N(C)C)C(O)=C(C(N)=O)C(=O)[C@@]3(O)C(O)=C1C2=O.Cl.Cl — MIC (broth dilution; ATCC27853): 16 µg/mL
C[C@H]1COc2c(N3CCN(C)CC3)c(F)cc3c(=O)c(C(=O)O)cn1c23 — MIC (broth dilution; CMCC10104): 138 µM
O=C1NN=C(N=Cc2ccc(O)c(O)c2)C1=NNn1c(-c2ccccc2)nc2ccccc2c1=O — MIC (broth dilution; 24 h): 53.5 µM
CC(C)Oc1c(N)ccc(C(=O)Nc2ccc(C(=O)N[C@@H](CC(N)=O)C(=O)Nc3ccc(C(=O)Nc4ccc(C(=O)Nc5ccc(C(=O)O)cc5)c(O)c4OC(C)C)cc3)cc2)c1O — MIC (PA14): 32 µg/mL
CN(C)c1c2c(c(O)c3cc(F)ccc13)C(=O)C1=C(O)[C@]3(O)C(=O)C(C(N)=O)=C(O)[C@@H](N(C)C)[C@@H]3C[C@@H]1C2 — MIC (broth dilution; ATCC27853): > 32 µg/mL
CCCNc1nc(N(C)C)c2c(c1O)C(=O)C1=C(O)[C@]3(O)C(=O)C(C(N)=O)=C(O)[C@@H](N(C)C)[C@@H]3C[C@@H]1C2.Cl.Cl — MIC (broth dilution; ATCC27853): > 32 µg/mL
CCCCCCC#Cc1cncc(-c2nnc(SCc3ccc(Cl)cc3)n2C2CC2)c1 — MIC: ≥ 20 µg/mL
COc1cc(C(=O)Nc2ccc(C(=O)N[C@@H](CC(N)=O)C(=O)Nc3ccc(C(=O)Nc4ccc(C(=O)Nc5ccc(C(=O)O)cc5)c(O)c4OC(C)C)cc3)cc2)ccc1C#N — MIC (PA14): > 64 µg/mL
COc1ccc(NCc2ccc(Oc3ccccn3)cc2)cc1 — MIC: > 25 µg/mL
CC(C)Oc1c(NC(=O)c2ccc(NC(=O)[C@H](CC(N)=O)NC(=O)c3ccc(NC(=O)c4ccc(F)cc4)cc3)cc2)ccc(C(=O)Nc2ccc(C(=O)O)cc2)c1O — MIC (PA14): > 64 µg/mL
CC1NC(=O)C(C(=O)NC(C(=O)NC2C(=O)N3C2SC(C)(C)C3C(=O)O)c2ccccc2)=C1O (centres unmarked) — MIC: 50 µg/mL
